ChEMBL document CHEMBL6127097, “Structure-Guided Discovery of cis-Hexahydro-pyrido-oxazinones as Reversible, Drug-like Monoacylglycerol Lipase Inhibitors” (J Med Chem, 2024)
One block for each compound: values may come before it. Active and inactive are the calls of the source. The calls are words filed in the database; no cut-off is given here.

Columns and labels:
Mus musculus [1] = organism: Mus musculus; test: Inhibition of DAGL in mouse brain lysates at 10 uM by ABPP assay; format: subcellular
Method in brief: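 Gel-based activity-based protein profiling of hydrolases, with the inhibitor at 10 µM.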

LLC-PK1 = test: Substrate activity at human P-gp expressed in LLC-PK1 cells assessed as efflux ratio incubated for 3 hrs; format: cell-based
Method in brief: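 LLC-PK1 porcine kidney cells transfected with human or mouse P-gp, grown as polarized monolayers on filter plates. Compound is dosed apically or basolaterally and transport followed 3 h at 37 °C. Efflux ratio comes from unidirectional Papp; 1 µM zosuquidar defines permeability without P-gp.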

[2] = molecular target: T1, Monoglyceride lipase (Mus musculus) (UniProt O35678); test: In vivo receptor occupancy at MAGL receptor in mouse at 30 mg/kg, ip measured after 8 hrs; format: functional, organism-based
T1 sequence (whole entry): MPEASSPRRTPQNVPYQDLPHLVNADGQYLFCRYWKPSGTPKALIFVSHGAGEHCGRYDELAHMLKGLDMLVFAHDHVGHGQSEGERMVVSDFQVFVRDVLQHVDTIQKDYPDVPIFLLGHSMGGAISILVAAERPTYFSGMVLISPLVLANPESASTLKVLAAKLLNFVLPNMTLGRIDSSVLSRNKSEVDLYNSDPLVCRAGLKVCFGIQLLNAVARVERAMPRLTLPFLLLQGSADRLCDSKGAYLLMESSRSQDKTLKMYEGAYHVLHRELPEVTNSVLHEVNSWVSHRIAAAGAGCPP
Method in brief: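 Mice dosed 30 mg/kg i.p. in NaCl/DMSO/TW80 (80/10/10). Brain proteome was prepared at set time points over 24 h and MAGL occupancy read by activity-based protein profiling.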

Mus musculus [3] = test: Antiinflammatory activity in LPS-induced CD-1 mouse neuroinflammation model assessed as decrease in brain LCN2 mRNA expression at 30 mg/kg, ip measured after 6 hrs by qRT-PCR analysis; format: functional, organism-based
Method in brief: (§1)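 CD-1 mice received NaCl + vehicle, LPS (5 mg/kg) + vehicle, or LPS + inhibitor at 30 mg/kg i.p. The vehicle was NaCl/DMSO/Tween 80, 80/10/10. Mice were killed 6 h after compound dosing. LCN2 and IL1b mRNA in cortical brain lysates were quantified by droplet digital qRT-PCR.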

Mus musculus [4] = test: Antiinflammatory activity in LPS-induced CD-1 mouse neuroinflammation model assessed as decrease in brain IL-1beta mRNA expression at 30 mg/kg, ip measured after 6 hrs by qRT-PCR analysis; format: functional, organism-based; method in brief: as §1
[5] = molecular target: Fatty acid amide hydrolase (Mus musculus) (UniProt O08914); test: Inhibition of FAAH in mouse brain lysates at 10 uM by ABPP assay
Chain of Fatty acid amide hydrolase (Mus musculus) (O08914 whole entry, looked up): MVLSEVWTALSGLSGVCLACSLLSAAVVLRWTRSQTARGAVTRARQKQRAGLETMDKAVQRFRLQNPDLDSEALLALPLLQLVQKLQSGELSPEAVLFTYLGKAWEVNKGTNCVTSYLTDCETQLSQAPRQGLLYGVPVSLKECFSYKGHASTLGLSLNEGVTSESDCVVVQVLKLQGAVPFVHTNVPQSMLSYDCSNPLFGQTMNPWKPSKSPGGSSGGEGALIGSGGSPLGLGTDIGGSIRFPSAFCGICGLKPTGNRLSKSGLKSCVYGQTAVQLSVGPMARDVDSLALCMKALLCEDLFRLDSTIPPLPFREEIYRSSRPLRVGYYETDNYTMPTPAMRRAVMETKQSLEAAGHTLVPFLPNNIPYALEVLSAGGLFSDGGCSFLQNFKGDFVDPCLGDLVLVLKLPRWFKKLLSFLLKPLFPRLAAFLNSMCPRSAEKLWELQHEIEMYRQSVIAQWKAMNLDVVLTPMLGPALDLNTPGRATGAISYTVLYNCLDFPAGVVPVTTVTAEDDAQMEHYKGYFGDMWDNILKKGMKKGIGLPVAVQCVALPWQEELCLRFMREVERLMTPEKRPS

[6] = Effective permeability of compound at pH 7.4 at 20 uM incubated for 18 hrs by LCMS analysis; format: ADME; conditions: not told, read-out: Peff
Method in brief: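 PAMPA passive permeability. Donor holds 20 µM sample in 50 mM phosphate-buffered saline pH 7.4, at most 5% DMSO, in triplicate. The lipid/oil/lipid trilayer-impregnated hydrophobic filter sandwich is left unshaken 18 h at 21 °C. Reference, donor and acceptor solutions are analysed by LCMS to give P_eff.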

[7] = Chemical stability at pH 4 incubated for 2 hrs; format: physicochemical; conditions: buffer, pH 4, 2 h
Method in brief: (§2)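 Compound was held in aqueous buffer at the stated pH for 2 h at 37 °C.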

[8] = Chemical stability at pH 8 incubated for 2 hrs; format: physicochemical; conditions: buffer, pH 8, 2 h; method in brief: as §2
Monoglyceride lipase = molecular target: T2, Monoglyceride lipase (Rattus norvegicus, UniProt Q8R431); test: Binding affinity to rat MAGL assessed as equilibrium dissociation constant by SPR analysis
T2 sequence (Q8R431 whole entry): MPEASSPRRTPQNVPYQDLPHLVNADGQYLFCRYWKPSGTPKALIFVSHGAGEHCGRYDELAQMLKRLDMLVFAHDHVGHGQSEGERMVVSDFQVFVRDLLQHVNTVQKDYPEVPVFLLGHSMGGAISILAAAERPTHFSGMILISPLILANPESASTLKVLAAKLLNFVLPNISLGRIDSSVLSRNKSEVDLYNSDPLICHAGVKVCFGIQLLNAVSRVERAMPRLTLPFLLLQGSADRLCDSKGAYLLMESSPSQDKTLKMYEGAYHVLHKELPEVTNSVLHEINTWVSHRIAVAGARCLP
Method in brief: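 Human or rat MAGL was immobilized by amine coupling without ethanolamine quenching. Runs were done at 18 °C in 10 mM HEPES, 150 mM NaCl, 0.05% P20, 50 µM EDTA, pH 7.4, with 1% DMSO. Single-cycle kinetics used five concentrations, top 1 µM in 2-fold steps, at 30 µL/min, giving kon, koff and Kd.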

[9] = Clearance in human microsomes; format: ADME, Microsome
[10] = Clearance in mouse microsomes; format: ADME, Microsome
mouse P-gp = test: Apparent permeability across apical to basolateral side in pig LLC-PK1 cells expressing mouse P-gp; format: ADME, cell-based, Sus scrofa
Method in brief: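 LLC-PK1 porcine kidney cells transfected with human or mouse P-gp were grown as polarized monolayers on filter membranes. Compound was dosed to the apical side and receiver appearance followed over 3 h at 37 °C. A→B Papp was measured with the P-gp inhibitor zosuquidar present at 1 µM.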

[11] = Tmax in Wistar rat at 10 mg/kg, ip measured […] by LC-MS/MS analysis; format: ADME, organism-based; conditions: in vivo
Method in brief: (§3)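 Male Wistar rats, single dose. i.v. in NMP/0.9% NaCl 30:70; p.o. and i.p. in NMP/HPMC/diisooctyl sulfosuccinate 10:90; 3 per i.v./p.o. group, 6 i.p. K2EDTA plasma sampled 0.083–7 h, plus 24 h for i.v./p.o.; brain and CSF at 1, 2, 7 h (i.p. only). LC-MS/MS, noncompartmental analysis.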

[12] = Bioavailability in Wistar rat at 10 mg/kg, ip measured upto 24 hrs by LC-MS/MS analysis; format: ADME, organism-based; conditions: in vivo
[13] = Ratio of drug concentration in Wistar rat CSF to plasma at 10 mg/kg, ip measured upto 7 hrs by LC-MS/MS analysis; format: ADME, organism-based; method in brief: as §3
CYP3A4 = CYP3A4 (Homo sapiens, UniProt P08684); test: Inhibition of CYP3A4 (unknown origin) at 10 uM relative to control; format: ADME
Chain of CYP3A4 (P08684 whole entry): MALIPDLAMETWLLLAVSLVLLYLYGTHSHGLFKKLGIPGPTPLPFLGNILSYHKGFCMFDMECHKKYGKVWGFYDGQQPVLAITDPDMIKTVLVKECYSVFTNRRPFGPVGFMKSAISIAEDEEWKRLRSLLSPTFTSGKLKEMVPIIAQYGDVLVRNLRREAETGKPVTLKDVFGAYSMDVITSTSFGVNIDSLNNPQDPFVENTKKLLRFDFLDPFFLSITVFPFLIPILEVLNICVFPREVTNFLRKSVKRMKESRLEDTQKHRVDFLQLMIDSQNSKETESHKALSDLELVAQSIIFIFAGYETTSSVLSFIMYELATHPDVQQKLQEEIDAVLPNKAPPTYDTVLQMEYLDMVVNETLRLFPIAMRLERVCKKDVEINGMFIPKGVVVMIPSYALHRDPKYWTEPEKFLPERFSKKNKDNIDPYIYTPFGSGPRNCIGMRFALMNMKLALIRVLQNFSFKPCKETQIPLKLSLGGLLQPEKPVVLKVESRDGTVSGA

CYP2D6 = CYP2D6 (Homo sapiens, UniProt P10635); test: Inhibition of CYP2D6 (unknown origin) at 10 uM relative to control; format: ADME
Chain of CYP2D6 (P10635 whole entry): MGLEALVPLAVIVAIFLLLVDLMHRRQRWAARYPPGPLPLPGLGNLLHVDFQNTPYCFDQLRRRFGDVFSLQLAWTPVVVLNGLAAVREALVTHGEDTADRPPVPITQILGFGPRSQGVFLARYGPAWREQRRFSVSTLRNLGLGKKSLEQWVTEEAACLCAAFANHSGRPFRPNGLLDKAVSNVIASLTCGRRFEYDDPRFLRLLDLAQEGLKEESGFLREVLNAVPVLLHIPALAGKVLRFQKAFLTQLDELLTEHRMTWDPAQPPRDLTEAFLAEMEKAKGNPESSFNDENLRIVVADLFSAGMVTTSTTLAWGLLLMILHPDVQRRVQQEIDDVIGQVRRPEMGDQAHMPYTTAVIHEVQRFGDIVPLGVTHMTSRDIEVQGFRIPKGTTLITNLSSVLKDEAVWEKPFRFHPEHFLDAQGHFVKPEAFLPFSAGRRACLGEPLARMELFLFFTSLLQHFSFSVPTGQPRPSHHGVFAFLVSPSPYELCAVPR

[14] = molecular target: Voltage-gated inwardly rectifying potassium channel KCNH2 (Homo sapiens, UniProt Q12809); test: Inhibition of human ERG expressed in CHO cells by automated patch clamp method; format: toxicity, cell-based
Chain of Voltage-gated inwardly rectifying potassium channel KCNH2 (Q12809 whole entry): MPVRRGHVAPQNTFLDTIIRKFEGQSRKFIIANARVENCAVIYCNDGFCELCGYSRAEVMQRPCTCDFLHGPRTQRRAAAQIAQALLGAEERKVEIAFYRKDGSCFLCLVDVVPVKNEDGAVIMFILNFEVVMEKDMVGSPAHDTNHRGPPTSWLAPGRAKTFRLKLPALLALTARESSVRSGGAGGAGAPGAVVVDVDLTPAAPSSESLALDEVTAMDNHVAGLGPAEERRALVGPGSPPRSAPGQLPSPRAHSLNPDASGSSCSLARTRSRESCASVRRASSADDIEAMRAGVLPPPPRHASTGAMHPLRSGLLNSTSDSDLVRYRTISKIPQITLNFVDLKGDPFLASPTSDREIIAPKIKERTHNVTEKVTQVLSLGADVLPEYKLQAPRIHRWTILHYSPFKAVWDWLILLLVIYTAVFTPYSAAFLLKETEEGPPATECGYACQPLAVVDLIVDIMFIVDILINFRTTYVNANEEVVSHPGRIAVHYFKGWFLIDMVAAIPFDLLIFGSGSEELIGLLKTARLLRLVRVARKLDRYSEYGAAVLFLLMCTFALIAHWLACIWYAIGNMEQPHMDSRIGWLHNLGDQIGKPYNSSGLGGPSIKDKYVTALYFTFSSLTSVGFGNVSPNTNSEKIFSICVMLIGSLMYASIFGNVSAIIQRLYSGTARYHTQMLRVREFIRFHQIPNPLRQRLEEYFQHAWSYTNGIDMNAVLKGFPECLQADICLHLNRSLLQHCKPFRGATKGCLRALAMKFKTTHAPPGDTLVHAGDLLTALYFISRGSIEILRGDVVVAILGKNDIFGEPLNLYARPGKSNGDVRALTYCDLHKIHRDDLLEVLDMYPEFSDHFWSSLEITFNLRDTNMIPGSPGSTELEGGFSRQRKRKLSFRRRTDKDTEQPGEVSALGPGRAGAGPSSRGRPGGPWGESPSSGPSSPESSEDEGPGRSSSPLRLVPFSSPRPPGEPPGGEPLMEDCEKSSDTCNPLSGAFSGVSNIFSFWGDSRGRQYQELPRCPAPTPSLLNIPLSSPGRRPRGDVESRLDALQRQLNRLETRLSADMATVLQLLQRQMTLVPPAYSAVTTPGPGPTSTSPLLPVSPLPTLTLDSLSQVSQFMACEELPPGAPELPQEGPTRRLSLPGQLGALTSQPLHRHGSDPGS

[15] = Phototoxicity in mouse 3T3 cells; format: toxicity, cell-based; conditions: nih3t3
[16] = Average drug concentration in mouse plasma at 30 mg/kg, ip measured after 16 hrs; format: ADME, organism-based; conditions: in vivo
Method in brief: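 In a time course, mice were injected i.p. with 30 mg/kg in NaCl/DMSO/Tween 80 (80/10/10). Average plasma levels were determined at the stated time points over 24 h.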

[17] = Drug concentration in mouse CSF at 30 mg/kg, ip measured after 2 hrs; format: ADME, organism-based, Cerebrospinal fluid; conditions: read-out: Ct
[18] = Brain-polar-lipids/water distribution coefficient, LIMBA logD brain of the compound at pH 7.4 incubated for 8 hrs by LIMBA

inhibition (Mus musculus [1]): inactive
Activity [2]: 92%
inhibition [5]: inactive
Structure (SMILES): O=C1CO[C@H]2CCN(C(=O)N3CCC(Cc4ccc(C(F)(F)F)cc4)CC3)C[C@H]2N1 [listing 1 of 2 here]
Ratio (LLC-PK1): 2.4
Activity (Mus musculus [3]): Active
Activity (Mus musculus [4]): Active

Papp at 18 h, 20 µM [6]: 12.8 ×10⁻⁶ cm/s
Stability [7]: Stable
Stability [8]: Stable
Kd (Monoglyceride lipase): 0.064 µM
microsomal CLint [9]: < 10 µL/min/mg
microsomal CLint [10]: < 10 µL/min/mg
Papp A→B (mouse P-gp): 24.4 ×10⁻⁶ cm/s
Tmax [11]: 15 min
bioavailability [12]: 111%
Kp at 7 h [13]: 0.017
inhibition at 10 µM (CYP3A4): -195%
inhibition at 10 µM (CYP2D6): -12%
Cave [16]: 2955 nM
concentration at 2 h [17]: 689 nM
LIMBA logD brain at 8 h [18]: 1.8
Structure (SMILES): O=C1CO[C@H]2CCN(C(=O)N3CCC(Cc4ccc(C(F)(F)F)cc4)CC3)C[C@H]2N1 [listing 2 of 2 here]
IC50 [14]: 7.7 µM
Activity [15]: Non-Toxic
